Source: PubChem
Mot1-301 SUMO: blocks SUMOylation pathway, rescuing yeast Mot1-301 growth. S. cerevisiae Mot1-301 growth rescue, ATP luminescence, 38.5C; percent above DMSO median, 100 means doubled. growth rescue, % at 18.8 µM. hit rate 1% among 320,000. AID 2716;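 active = every valid replicate shows activation above 250% relative to neutral control wells; inactive = the rest, any valid replicate at or below 250%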
Statin myotox sup: protects C2C12 myotubes from simvastatin toxicity; hit rate 0.78% among 330,000; ATP luminescence, 48 h; scaled: DMSO 0, geranylgeraniol control 100; rescue of ATP level, % at 7.49 µM; AID 602340;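 active = mean ATP rescue above about 67%, or every replicate alone reaching that limit, limit read from the data, passing the limit was not always enough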;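 also: myotubes were challenged with 10 µM simvastatin during compound exposure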
Cneo AK release: causes C. neoformans cell lysis; adenylate kinase release luminescence, 4 h; normalised: neutral wells 0, clomiphene wells 100; lysis activity, % at 15 µM; hit rate 0.2% among 360,000;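 active = mean lysis activity across replicates of at least 80%, whatever share of replicates individually reach that level; inactive = mean lysis activity below 80%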
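Test system: log-phase Cryptococcus neoformans yeast cells; Quantity: yeast cell density of 5 × 10^6 cells/mL; Buffer or medium: YPD; Doses: single compound concentration per well; Timing: 4 h at 37 °C static, read 1 h later; Measured by: AK luminescence; Read-out basis: lysis from increased AK signal; Control set: Clomiphene as positive control.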
Mot1 SUMO dose: SUMO pathway inhibitors in yeast Mot1-301 growth; shares compounds with Mot1-301 SUMO; S. cerevisiae Mot1-301 galactose growth, ATP luminescence, 24 h; -100 = growth of slx-deleted rescue strain; growth activity, percent, % at 42 µM; 2,300 tested, under 10 active;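 active = Signal drops as the depositor expects, and the fitted half-maximal dose is no more than ten times the top valid tested dose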;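 also: more negative values mean stronger growth rescue toward the control strain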
Of the large screens only hits and unclear results are named; the others gave an inactive call (follow-up assays come after a bar, where shown). Sampled rows, rich in hits. Any-hit rate of the full collection: about 1.5%.

Cc1cc2c3c(c1)C(C)(c1ccccc1)CC(C)(C)N3C(=O)C21C(C#N)=C(N)OC2=C1C(=O)CC(C)(C)C2 (configuration not stated)	none
CCN(CC)CCCN1C(=O)C(=O)/C(=C(/O)c2ccccc2)C1c1cc(OC)ccc1OC (configuration not stated)	Mot1-301 SUMO 685 (no result: Statin myotox sup) | Mot1 SUMO dose inactive
CC(C)(C)OC(=O)N1CCC(C(=O)N[C@H](Cc2ccccc2)C(=O)O)CC1	none
CCCC(c1nnnn1C1CCCC1)N1CCN(c2ccccc2F)CC1 (configuration not stated)	none
CCC(=O)N1C[C@@H](C)[C@H](OC)CN(C)C(=O)c2ccc(NC(=O)c3cnccn3)cc2OC[C@H]1C	none (no result: Mot1-301 SUMO)
Cc1ccc(S(=O)(=O)N2CCOCC2)cc1NC(=O)COC(=O)CCC(=O)c1cccs1	Mot1-301 SUMO 522 | Mot1 SUMO dose inactive
C[C@H]1CN=C(Nc2ccccc2)N1CCC1CCCC1	Mot1-301 SUMO 921 | Mot1 SUMO dose inactive
CCS(=O)(=O)NCC[C@@H]1CC[C@@H](NS(=O)(=O)c2cccc(Cl)c2)[C@@H](CO)O1	none (no result: Mot1-301 SUMO)
C[C@@H]1CN([C@@H](C)CO)C(=O)c2cccc(NS(C)(=O)=O)c2O[C@@H]1CN(C)Cc1ccc(C(=O)Nc2ccccc2N)cc1	none (no result: Mot1-301 SUMO, Statin myotox sup)
CC(=O)NCc1c(Cl)cccc1-n1cccc1	Mot1-301 SUMO 785 (no result: Cneo AK release) | Mot1 SUMO dose inactive
CNC[C@@H]1Oc2cc(C#CC(C)(C)O)ccc2S(=O)(=O)N([C@@H](C)CO)C[C@H]1C	none (no result: Mot1-301 SUMO)
CC=Cc1ccc2n(c1=O)C[C@@H]1[C@@H](CO)[C@H](C(=O)N3CCOCC3)N(CC3CC3)[C@H]21 (mixture of isomers)	none (no result: Mot1-301 SUMO)
Cc1cc(Cl)c(S(=O)(=O)N2CCSCC2)cc1OCC(N)=O	none
COc1ccccc1C1/C(=C(/O)c2ccccc2)C(=O)C(=O)N1CCO (configuration not stated)	none (no result: Statin myotox sup, Cneo AK release)
COc1cccc(S(=O)(=O)N(C)C[C@@H]2Oc3ncc(C#Cc4ccc(C(F)(F)F)cc4)cc3C(=O)N([C@H](C)CO)C[C@@H]2C)c1	none (no result: Mot1-301 SUMO)
CCCC#Cc1cnc2c(c1)C(=O)N([C@@H](C)CO)C[C@@H](C)[C@@H](CN(C)C(=O)c1ccc3c(c1)OCO3)O2	none (no result: Mot1-301 SUMO)
CC(C)C(=O)NNc1ccc(C(F)(F)F)cn1	Mot1-301 SUMO 585.8 (no result: Statin myotox sup) | Mot1 SUMO dose inactive
COc1ccc(C(=O)NCC2OCCc3ccccc32)cc1 (configuration not stated)	none
Cc1ccc(S(=O)(=O)N2CCN(C(=O)c3ccccc3)CC2)cc1	none
COc1ccc(S(=O)(=O)Nc2ccc3c(c2)C(=O)N([C@H](C)CO)C[C@H](C)[C@H](CN(C)S(=O)(=O)c2ccc(F)cc2)OCCCC[C@@H](C)O3)cc1	Statin myotox sup inconclusive (no result: Mot1-301 SUMO)
CCC1(CC)NC(=O)N(CC(=O)N2N=C(c3ccc(Cl)cc3)CC2c2ccco2)C1=O (configuration not stated)	Mot1-301 SUMO 581 | Mot1 SUMO dose inactive
CN1c2ccc(-c3ccc(F)cc3)cc2[C@@H]2[C@@H](CCN2C(=O)c2ccncc2)[C@@H]1CO	none (no result: Mot1-301 SUMO)
CCCOc1ccccc1C1NC(=O)NC(C)=C1C(=O)OCCOC (configuration not stated)	none
CCC(=O)N1C[C@H]2[C@@H](c3ccccc31)[C@H](CO)N2C(=O)Nc1ccccc1	none (no result: Mot1-301 SUMO)
CCC(c1nnnn1CS(=O)(=O)c1ccc(C)cc1)N1CCN(c2nc3ccccc3s2)CC1 (configuration not stated)	none (no result: Statin myotox sup, Cneo AK release)
C[C@H](CO)N1C[C@H](C)[C@@H](CN(C)Cc2ccc(C(=O)O)cc2)Oc2ccc(NC(=O)CCN3CCOCC3)cc2C1=O	none (no result: Mot1-301 SUMO)
COc1ccccc1NC(=S)NC(NC(=O)c1ccco1)C(Cl)(Cl)Cl (configuration not stated)	none (no result: Statin myotox sup, Cneo AK release)
CSCCC(NC(=O)c1ccco1)C(=O)N1CCN(Cc2ccccc2)CC1 (configuration not stated)	Mot1-301 SUMO 425.8 | Mot1 SUMO dose inactive
COc1ccc2nc(C)cc(SCC(=O)Nc3c(C)cc(C)cc3C)c2c1	none
CCCNC(=O)Nc1ccc2c(c1)C(=O)N(C)C[C@@H](OC)[C@@H](C)CN(Cc1ccccn1)[C@H](C)CO2	none (no result: Mot1-301 SUMO)
C[C@@H]1CN([C@@H](C)CO)C(=O)c2cc(NC(=O)Nc3ccc(F)cc3)ccc2O[C@H]1CN(C)S(=O)(=O)c1ccccc1	none (no result: Mot1-301 SUMO)
Cc1cc(=O)oc2ccc(OC(=O)CC(C)C)cc12	Mot1-301 SUMO 810 (no result: Statin myotox sup, Cneo AK release) | Mot1 SUMO dose inactive
CCc1cc(C(=O)NNC(=O)c2csc(N3CCOCC3)n2)sc1C	none (no result: Mot1-301 SUMO)
O=c1nc(-c2ccccc2)cn[nH]1	Mot1-301 SUMO 569.5 (no result: Statin myotox sup) | Mot1 SUMO dose inactive
O=C(NCCCN1CCOCC1)C1CCC(=O)N1CCc1ccccc1 (configuration not stated)	Mot1-301 SUMO 408 | Mot1 SUMO dose inactive
CC1(C)CC(=O)C(C=Nc2ccc(O)c(N=CC3=C(O)CC(C)(C)CC3=O)c2)=C(O)C1	Mot1-301 SUMO 480.2 (no result: Statin myotox sup, Cneo AK release) | Mot1 SUMO dose inactive
COc1ccc(NC(=O)CSc2nnc(-c3ccccn3)n2-c2ccccc2)cc1OC	Mot1-301 SUMO 475 | Mot1 SUMO dose inactive
O=C(NCC[C@H]1CC[C@@H](NS(=O)(=O)c2cccc(F)c2)[C@H](CO)O1)c1cnccn1	none (no result: Mot1-301 SUMO)
Cc1c(Cl)cnc(NC(=O)COC(=O)/C=C/c2ccco2)c1Cl	none (no result: Mot1-301 SUMO)
C[C@@H]1CCCCO[C@H](CN(C)Cc2ccc3c(c2)OCO3)[C@@H](C)CN([C@H](C)CO)C(=O)c2cc(NC(=O)Cc3ccccc3)ccc2O1	none (no result: Mot1-301 SUMO, Statin myotox sup)
Cc1ccc(S(=O)(=O)Nc2ccc3c(c2)CC(=O)N([C@@H](C)CO)C[C@@H](C)[C@H](CN(C)Cc2ccc4c(c2)OCO4)O3)cc1	none (no result: Mot1-301 SUMO)
C[C@@H]1CN([C@@H](C)CO)C(=O)c2cc(-c3ccc(F)cc3)cnc2O[C@@H]1CN(C)C(=O)c1ccccn1	none (no result: Mot1-301 SUMO)
CNS(=O)(=O)c1cccc(C(=O)NCC2(N3CCCCC3)CCCCC2)c1	Mot1-301 SUMO 402 | Mot1 SUMO dose inactive
O=C(Cc1ccncc1)NCC[C@@H]1CC[C@H](NC(=O)C2CCCCC2)[C@H](CO)O1	none (no result: Mot1-301 SUMO)
CCCC(=O)Nc1ccc2c(c1)C(=O)N(C)C[C@H](OC)[C@@H](C)CN(S(=O)(=O)c1cn(C)cn1)[C@H](C)CO2	none (no result: Mot1-301 SUMO)
O=C(OCC(=O)N1CCN(c2ccccc2)CC1)c1nc(Cl)ccc1Cl	Mot1-301 SUMO 641 | Mot1 SUMO dose inactive
COc1ccc(N(Cc2cc3ccccc3[nH]c2=O)S(=O)(=O)c2ccc(C)cc2)cc1	none
Cn1nnnc1Sc1ncnc2scc(-c3ccccc3Br)c12	none
COCC#Cc1cnc2c(c1)C(=O)N([C@@H](C)CO)C[C@@H](C)[C@H](CN(C)C(=O)C1CCC1)O2	none (no result: Mot1-301 SUMO)
CCNC(=O)C1CC(=O)N(Cc2ccc3c(c2)OCO3)C(=Nc2ccc(F)cc2)S1 (configuration not stated)	Mot1-301 SUMO 781, Statin myotox sup inconclusive | Mot1 SUMO dose inactive
CN(C)C(/C=C/Nc1cccc(Br)c1)=C(C#N)C#N	Mot1-301 SUMO 432.9 (no result: Statin myotox sup, Cneo AK release) | Mot1 SUMO dose inactive
COc1ccc(CN(C)C[C@@H]2Oc3ccc(NC(=O)CCCN(C)C)cc3C(=O)N([C@@H](C)CO)C[C@H]2C)cc1	none (no result: Mot1-301 SUMO)
